TCR-CD3 inh – human TCR-CD3 binding inhibition; TAMRA-labeled TCR probe fluorescence, biochemical; inhibition, % at 9.4 µM; hit rate 0.37% among 360,000; AID 651800; in the data active = inhibition above about 19%;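 note: recombinant mutant TCR 2C K166C tagged with TAMRA read by polarization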
PAD4 inh – blocks human protein arginine deiminase 4; Q9UM07; recombinant PAD4, RCA probe fluorescence polarization; inhibition, % at 6.36 µM; hit rate 0.41% among 330,000; AID 485272;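 active = percent inhibition above a cutoff equal to the mean of all tested compounds plus 3 SD, cut at about 15% in these data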
HTRA1 inhibitor – blocks human HTRA1 serine peptidase | recombinant HTRA1, FP-rhodamine activity-based probe, fluorescence polarization | Q92743 | hit rate 0.5% among 340,000 | inhibition, % at 5.96 µM; in the data active = inhibition above about 36%
SIAE inh – human SIAE inhibition, primary screen | Q9HAT2 | SIAE FP-Rh probe binding, fluorescence polarization | inhibition, % at 9.66 µM | hit rate 0.69% among 370,000 | AID 1053197;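 active = inhibition above a cutoff: mean of compounds within the control limits plus 3 SD of those, cut at about 17% in these data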
ABHD4 inh – ABHD4 (mouse) inhibition, primary FP screen; Q8VD66; purified mABHD4, FP-Rh probe fluorescence polarization; inhibition, % at 8.92 µM; hit rate 0.54% among 370,000;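 active = inhibition exceeding the mean over every tested compound plus 3 SD, cut at about 30% in these data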
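Test system: mABHD4 protein; Read-out basis: % inhibition; Incubation: 45 min + 60 min at 25 °C; Repeats: single replicate; Technique: fluorescence polarization with parallel and perpendicular emission, 525/598 nm; Compound: 8.92 µM, single dose; Benchmarks: full inhibition S159A mutant plus DMSO, zero as sample-well median.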
PRMT1 FP inh – PRMT1 (human) inhibition, primary screen | recombinant PRMT1, activity-based probe fluorescence polarization | Q99873 | hit rate 1.3% among 370,000 | inhibition, % at 2.79 µM;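 active = inhibition above about 21% made by adding two undisclosed values, limit read from the data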
Target sequence (Q99873 whole entry, looked up): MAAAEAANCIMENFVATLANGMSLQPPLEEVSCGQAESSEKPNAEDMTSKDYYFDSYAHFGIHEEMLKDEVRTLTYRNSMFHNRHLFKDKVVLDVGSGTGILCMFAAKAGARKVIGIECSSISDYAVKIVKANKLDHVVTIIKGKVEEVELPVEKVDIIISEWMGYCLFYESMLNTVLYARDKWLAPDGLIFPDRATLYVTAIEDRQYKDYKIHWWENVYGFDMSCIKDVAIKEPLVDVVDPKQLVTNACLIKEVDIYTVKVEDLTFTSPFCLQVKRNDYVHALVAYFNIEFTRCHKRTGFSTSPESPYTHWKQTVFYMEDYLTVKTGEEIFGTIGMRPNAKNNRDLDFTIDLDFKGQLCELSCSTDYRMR
mABHD4 conf – ABHD4 (mouse) inhibition, FP confirmation; inhibition, % at 8.92 µM; shares compounds with ABHD4 inh; hit rate 55% among 1,800; AID 720658; purified mABHD4, FP-Rh probe fluorescence polarization;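 active = mean inhibition across replicates above the hit cutoff set in the primary screen, cut at about 30% in these data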
Of the large screens only hits and unclear results are named; the others gave an inactive call (follow-up assays come after a bar, where shown). The list is not random: actives were taken first. Their share in the collection is about 2.9%.

CCOc1ccc(NS(=O)(=O)c2ccc(Cl)c(N=Nc3c(O)[nH]c(=S)[nH]c3=O)c2)cc1Br	ABHD4 inh 39 (no result: PAD4 inh) | mABHD4 conf 52
Nc1cc(N)cc(C(=O)c2ccccc2)c1	ABHD4 inh 44 (no result: PAD4 inh, HTRA1 inhibitor) | mABHD4 conf inactive
COc1cc(/C=C/c2ccc3cccc(O)c3n2)c(Br)cc1O	ABHD4 inh 30 | mABHD4 conf 69
CCCC(C(=O)O)N1C(=O)/C(=C2\C(=O)N(C)c3ccccc32)SC1=S (centres undefined)	ABHD4 inh 41 | mABHD4 conf 58
COc1cc(N=C2C(=O)N3c4c(cccc42)C(C)=CC3(C)C)cc(OC)c1	none
C=CCn1c(SCC(=O)N2N=C(c3ccco3)CC2c2ccco2)nnc1-c1ccncc1 (centres undefined)	none
CC(C)[C@H](NC(=O)c1ccccc1)C(=O)N1CCC[C@H]1C(=O)NCCc1ccccc1Cl	none (no result: PAD4 inh, HTRA1 inhibitor)
CC(CN1CCN(Cc2ccccc2)CC1)c1ccccc1 (centres undefined)	ABHD4 inh 30 | mABHD4 conf inactive
CC(=O)C1(C(=O)NC2CCCC2)CC(c2ccccc2C(F)(F)F)=NO1 (centres undefined)	none (no result: TCR-CD3 inh, PAD4 inh, HTRA1 inhibitor)
Brc1ccc(-c2csc(N3CCNCC3)n2)cc1	ABHD4 inh 61 (no result: TCR-CD3 inh, PAD4 inh, HTRA1 inhibitor) | mABHD4 conf 75
Cc1ccccc1S(=O)(=O)N1CCCc2nc(C)c(C)cc21	none (no result: PAD4 inh, HTRA1 inhibitor)
O=C1CC(c2ccco2)CC2=C1C=Nc1ccccc1N2 (centres undefined)	none
Cc1ccccc1N=Nc1c(N)[nH]n(-c2ccccc2)c1=O	ABHD4 inh 34 (no result: TCR-CD3 inh, PAD4 inh, HTRA1 inhibitor) | mABHD4 conf 43
O=c1[nH]c(=S)[nH]c2nc(-c3cccs3)cc(C(F)(F)F)c12	none
COc1ccc(N=C2NC(=O)/C(=C/c3ccco3)S2)cc1	ABHD4 inh 33 | mABHD4 conf inactive
O=C(O)CN1C(=O)/C(=C2\SC(=S)N(C(Cc3ccccc3)C(=O)O)C2=O)c2ccccc21 (centres undefined)	ABHD4 inh 56 | mABHD4 conf 45
CC(C)(C)CC(C)(C)c1ccc(OCCOCC[N+](C)(C)Cc2ccccc2)cc1	ABHD4 inh 36 | mABHD4 conf 44
COc1ccc(-n2c(COc3ccccc3)nnc2SCc2nc3ccccc3[nH]2)cc1	none (no result: TCR-CD3 inh, PAD4 inh, HTRA1 inhibitor)
O=C(Cc1ccccc1Cl)NCCN1C(=O)C2C3C=CC(C3)C2C1=O (centres undefined)	none (no result: TCR-CD3 inh, PAD4 inh, HTRA1 inhibitor)
C/C(C=NNC(=O)CSc1nnc(-c2ccccc2)n1-c1ccc(C)cc1)=C\c1ccco1	none (no result: TCR-CD3 inh, PAD4 inh, HTRA1 inhibitor)
Cc1ccc(OC(=S)Nc2ccc(O)cc2)cc1	ABHD4 inh 44 | mABHD4 conf inactive
COc1ccc(/C=N\NC(=O)c2ccccc2Br)cc1COc1ccccc1	none
c1ccc(-c2c[nH]c3cccc(-c4cc5ccccc5o4)c23)cc1	none (no result: TCR-CD3 inh, PAD4 inh, HTRA1 inhibitor)
Cc1ccc(S(=O)(=O)NNC(=O)C(=O)NNc2ccccn2)cc1	ABHD4 inh 42 | mABHD4 conf 35
COc1cc(CCCN2CCNC[C@@H]2c2ccccc2)cc(OC)c1OC	none
CCCCNc1c(-c2ccc(Sc3ccc(OC)cc3)cc2)nc2cc(C)ccn12	ABHD4 inh 39 | mABHD4 conf 39
Cc1csc(=O)n1CC(=O)OCc1nnc(-c2ccc(Cl)cc2)o1	ABHD4 inh 36 | mABHD4 conf inactive
COc1ccccc1NS(=O)(=O)c1cc(NC(=O)C2=NNC(=O)CC2)ccc1C	none
COC(=O)[C@H](C(C)C)N1Cc2nnn(CC3CCCCC3)c2-c2cc(F)ccc2S1(=O)=O	none (no result: TCR-CD3 inh, PAD4 inh, HTRA1 inhibitor)
C=CCN1C(=O)[C@]2(OCCC=C[C@H]2C)c2cc(OC)ccc21	none (no result: PAD4 inh, HTRA1 inhibitor)
COC(=O)CCCC1=CC2=CC(=O)C(C)(OC(=O)c3cccs3)C(=O)C2=CN1Cc1ccco1 (centres undefined)	ABHD4 inh 32 | mABHD4 conf inactive
CCOC(=O)c1c(C)n(C)c2cc(Br)c(O)c(O)c12	ABHD4 inh 30 | mABHD4 conf inactive
COc1ccc(Cl)cc1NC(=O)NNC(=O)c1ccccn1	ABHD4 inh 40 (no result: PAD4 inh) | mABHD4 conf inactive
Cc1ccc([C@H]2C(C(=O)O)=CC[C@@H](c3ccc(Cl)cc3)N2S(=O)(=O)c2ccc(C)cc2)cc1	none
F[B-](F)(F)c1cc2ccccc2s1	ABHD4 inh 87 (no result: PAD4 inh) | mABHD4 conf 72
C=CCCC(=O)N1C[C@H]2CCN(C)[C@H]2C[C@H]1c1ccccc1Br	none (no result: PAD4 inh, HTRA1 inhibitor)

Assay outcomes deposited in PubChem by The Scripps Research Institute Molecular Screening Center.
